Test results from ChEMBL document CHEMBL1126319, “Synthesis, antiproliferative, and antiviral activity of certain 4-aminopyrrolo[2,3-d]pyridazine nucleosides: an entry into a novel series of adenosine analogues” (J Med Chem, 1992).

How the values were obtained:
L1210 [1] = assay: Concentration required to decrease the growth rate to 50% of control was evaluated by determining their ability to inhibit growth of L1210 cells in vitro.; assay type: functional, cell-based; conditions: Mus musculus
In short: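 L1210 cells are grown in static suspension in Fischer's medium. Cell number is counted at 0, 48 and 96 h across a range of compound concentrations. Growth rate is the semilog slope as a percent of control; the 48–96 h rate is used if growth slowed. IC50 is the concentration giving 50% of control growth rate.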

Human betaherpesvirus 5 [2] = assay: Concentration required to decrease the growth rate to 50% of control was evaluated against HCMV by using plaque reduction assay.; assay type: functional, organism-based
In short: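 HFF monolayers infected with about 50 PFU of HCMV Towne strain (plaque-purified P0 isolate) in a 0.2 mL inoculum. Compounds are dissolved in the overlay medium and plaques are counted. Percent inhibition is regressed linearly against log concentration to give the IC50. Acyclovir or ganciclovir serves as positive control. Values are averages of two to seven experiments.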

[3] = Cytotoxicity of compound was determined visually in human diploid fibroblasts (HFF).
In short: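 HFF cells are grown in MEM(E) with 10% FBS. Drug-induced cytopathology in uninfected cells of the HCMV plaque assay is scored 0 to 4+ at 35- and 60-fold magnification on the day of plaque staining. IC50 comes from regression against log concentration.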

L1210 [4] = assay: In vitro antiproliferative effect against growth rate of L1210 cells at 100 uM concentration; assay type: functional, Mus musculus
In short: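 L1210 cells are held in static suspension in Fischer's medium with compound at 100 μM. Cell counts are taken at 0, 48 and 96 h. Growth rate is the semilog slope versus time as a percent of control.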

Human alphaherpesvirus 1 = assay: Concentration required to decrease the growth rate to 50% of control was evaluated against HSV-1 by using enzyme immunoassay.
Homo sapiens [5] = species: Homo sapiens; assay: Concentration required to decrease the growth rate to 50% of control was evaluated by determining their ability to inhibit growth of H.Ep.2 cells in vitro.; assay type: functional, cell-based; conditions: HEp-2
In short: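 H.Ep.2 cells are grown in MEM (Earle's salts) with 15% bovine calf serum under 5% CO2, and 2000 cells/well are plated in MEM with 5% serum. Compounds are added 1 day later. Growth is read by crystal violet staining (A560-570) at days 0, 2 and 5 after addition. Growth rate is Td(control)/Td(treated), and IC50 is the concentration halving growth rate.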

Homo sapiens [6] = species: Homo sapiens; assay: In vitro antiproliferative effect against growth rate of H. Ep.2 cells at 100 uM concentration; assay type: functional
In short: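 H.Ep.2 cells receive compound at 100 μM. Growth is read by crystal violet A560-570 at days 0, 2 and 5 and expressed as growth rate, the slope of semilog cell number versus time as a percent of control.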

KB = assay: Cytotoxicity of compound was determined by assaying cell growth in human neoplastic cell line(KB).; assay type: functional, cell-based
In short: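 KB cells (human epidermoid oral carcinoma) are grown in MEM(H) with 5% FBS. Growth is measured spectrophotometrically by crystal violet staining two days after drug treatment. IC50 comes from linear regression of percent inhibition against log concentration.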

Human betaherpesvirus 5 [7] = assay: Concentration required to decrease the growth rate to 50% of control was evaluated against HCMV by using yield reduction assay.; assay type: functional

Q: Which results are given for `Nc1nncc2c1ccn2C1O[C@H](CO)[C@@H](O)[C@@H]1O` (stereo partly drawn)?
A: IC50 (L1210 [1]): > 100 µM; IC50 (Human betaherpesvirus 5 [2]): > 100 µM; IC50 [3]: > 100 µM; Control (L1210 [4]): 88%; IC50 (Human alphaherpesvirus 1): > 100 µM

Q: Which IC50 (Homo sapiens [5]) does the source give for `Nc1ncnc2c1ccn2[C@@H]1O[C@H](CO)[C@@H](O)[C@H]1O` [TUBERCIDIN] here?
A: 0.06 µM

Q: What about the IC50 [3] of the same compound?
A: 0.4 µM

Q: What about the Of control (Homo sapiens [6]) of the same compound?
A: 0%

Q: And the Control (L1210 [4])?
A: 0%

Q: What about the IC50 (KB) of the same compound?
A: 1 µM

Q: Which results are given for `Nc1nncc2c1ccn2C1O[C@H](CO)[C@@H](O)[C@H]1O` (stereo partly drawn)?
A: IC50 (Human betaherpesvirus 5 [2]): > 100 µM; IC50 [3]: > 100 µM; Control (Homo sapiens [6]): 93%; Control (L1210 [4]): 100%; IC50 (Human alphaherpesvirus 1): > 100 µM

Q: What does the source list for `Nc1nncc2c1c(Br)cn2C1O[C@H](CO)[C@@H](O)[C@H]1O` (stereo partly drawn)?
A: IC50 (L1210 [1]): 24 µM; IC50 (Human betaherpesvirus 5 [2]): 90 µM; IC50 (Homo sapiens [5]): 5.2 µM; IC50 [3]: 100 µM; IC90 (Human betaherpesvirus 5 [7]): 2.2 µM; Of control (Homo sapiens [6]): 6%; Control (L1210 [4]): 9%; IC50 (KB): 12 µM; IC50 (Human alphaherpesvirus 1): 30 µM

Q: Which IC50 [3] does the source give for `Nc1nc2c(ncn2COCCO)c(=O)[nH]1` [ACYCLOVIR] here?
A: > 100 µM

Q: What about the IC90 (Human betaherpesvirus 5 [7]) of the same compound?
A: 90 µM

Q: And the IC50 (KB)?
A: > 100 µM

Q: And the IC50 (Human alphaherpesvirus 1)?
A: 3.4 µM

Q: Which results are given for `Nc1nc2c(ncn2COC(CO)CO)c(=O)[nH]1` [GANCICLOVIR]?
A: IC50 (Human betaherpesvirus 5 [2]): 8.4 µM; IC50 [3]: > 100 µM; IC90 (Human betaherpesvirus 5 [7]): 1.8 µM; IC50 (KB): > 100 µM

Q: Which results are given for `Nc1ncnc2c1c(Br)cn2[C@@H]1O[C@H](CO)[C@@H](O)[C@H]1O`?
A: IC50 (Human betaherpesvirus 5 [2]): 0.6 µM; IC50 [3]: 1.2 µM; IC90 (Human betaherpesvirus 5 [7]): 3.5 µM; Control (L1210 [4]): 9%; IC50 (KB): 3 µM; IC50 (Human alphaherpesvirus 1): 4 µM
